The assay has as its target G2/mitotic-specific cyclin-B1 (Homo sapiens) (UniProt P14635). In words: cyclin B1-luciferase fusion stabilization in HeLa – cell-based, luminescence, powder samples, selectivity assay for Wee1 degradation inhibitor project, late-stage follow-up (AID 463186). Particulars: HeLa cyclin B-luciferase stability, at 0.1 µM, active compounds read high. The gist of the method:
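System: HeLa cells transiently expressing cyclin B–luciferase fusion reporter | Doses: Single nominal dose of 100 nM (0.1 µM) per compound | Timing: 48 h transfection, then 20 h compound exposure at 37 °C | Technique: Luminescence of luciferase reporter | Read-out basis: Mean fold-change in luminescence relative to DMSO-treated cells | Repeats: Four replicate wells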

These results are taken from PubChem BioAssay AID463186 (The Scripps Research Institute Molecular Screening Center, 2010).

The source made the active and inactive calls.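 The calls were made as follows: active = mean luminescence fold change over vehicle of at least 10; inactive = the rest.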

G2/mitotic-specific cyclin-B1 (Homo sapiens), sequence (P14635 whole entry, looked up, the tested form may be a part): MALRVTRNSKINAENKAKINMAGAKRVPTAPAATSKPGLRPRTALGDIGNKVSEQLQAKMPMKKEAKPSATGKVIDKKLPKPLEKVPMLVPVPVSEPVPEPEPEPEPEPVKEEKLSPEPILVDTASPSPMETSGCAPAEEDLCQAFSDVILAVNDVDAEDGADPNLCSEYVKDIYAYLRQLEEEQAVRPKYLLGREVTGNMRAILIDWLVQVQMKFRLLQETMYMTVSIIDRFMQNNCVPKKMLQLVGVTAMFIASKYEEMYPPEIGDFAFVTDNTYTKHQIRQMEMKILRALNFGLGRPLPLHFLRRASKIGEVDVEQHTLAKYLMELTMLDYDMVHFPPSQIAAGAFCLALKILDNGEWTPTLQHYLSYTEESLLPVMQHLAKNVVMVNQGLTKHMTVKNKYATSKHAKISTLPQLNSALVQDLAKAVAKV

With `O=[N+]([O-])c1cccc2[nH]c(CNc3nc(N4CCOCC4)nc4c3ncn4-c3ccsc3)nc12`, the fold change was 2.62 (inactive). For the compound `c1ccc2[nH]c(CNc3nc(N4CCOCC4)nc4c3ncn4-c3ccsc3)nc2c1`, the fold change was 4.15 (inactive).
